ChEMBL document CHEMBL1137436, “Development of Tyrocidine A analogues with improved antibacterial activity” (2007)
≈ marks a conversion by molar mass, not a printed value. Where a SMILES comes first, the peptide text is derived from it. [ ]: non-standard residue; d: D form. Orn = NCCC[C@H](N)C(=O)O

Legend:
[1] = system: Staphylococcus aureus; test: Antibacterial activity against methicillin-resistant Staphylococcus aureus ATCC 33592 in presence of 25 mg/L calcium by microdilution method; type: functional
Outline: (§1)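 CLSI broth microdilution in cation-adjusted Mueller-Hinton broth (CAMHB); compounds dissolved in CAMHB or a little DMSO then broth. Overnight cultures suspended in saline to 0.5 McFarland, diluted 1:100 in CAMHB and added to wells of diluted compound. Drug-free wells subcultured quantitatively for actual colony counts. Calcium at 25 or 50 mg/L as the line states.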

[2] = system: Staphylococcus aureus; test: Antibacterial activity against methicillin-susceptible Staphylococcus aureus ATCC 29213 in presence of 25 mg/L calcium by microdilution method; type: functional; outline: as §1
[3] = system: Enterococcus faecalis; test: Antibacterial activity against Enterococcus faecalis ATCC 29212 in presence of 25 mg/L calcium by microdilution method; type: functional; outline: as §1
[4] = system: Escherichia coli; test: Antibacterial activity against Escherichia coli ATCC 25922 in presence of 25 mg/L calcium by microdilution method; type: functional
Outline: (§2)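 CLSI broth microdilution MIC. Compounds dissolved in cation-adjusted Mueller-Hinton broth (CAMHB), or in a little DMSO then broth. Overnight cultures suspended in saline to 0.5 McFarland, diluted 1:100 in CAMHB, added to wells of diluted compound. Drug-free wells quantitatively subcultured to confirm actual colony counts. Calcium at 25 or 50 mg/L.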

[5] = system: Staphylococcus epidermidis; test: Antibacterial activity against methicillin-resistant Staphylococcus epidermidis MRL 19010 in presence of 25 mg/L calcium by microdilution method; type: functional; outline: as §1
[6] = system: Enterococcus faecalis; test: Antibacterial activity against vancomycin-resistant Enterococcus faecalis MRL 17001 in presence of 25 mg/L calcium by microdilution method; type: functional; outline: as §1
[7] = system: Bacillus subtilis; test: Antibacterial activity against Bacillus subtilis MRL 18734 in presence of 25 mg/L calcium by microdilution method; type: functional; outline: as §2
[8] = system: Bacillus cereus; test: Antibacterial activity against Bacillus cereus MRL 18731 in presence of 25 mg/L calcium by microdilution method; type: functional; outline: as §2
[9] = system: Enterococcus faecalis; test: Antibacterial activity against Enterococcus faecalis ATCC 29212 in presence of 50 mg/L calcium by microdilution method; type: functional; outline: as §1
[10] = system: Escherichia coli; test: Antibacterial activity against Escherichia coli ATCC 25922 in presence of 50 mg/L calcium by microdilution method; type: functional; outline: as §2
[11] = system: Staphylococcus epidermidis; test: Antibacterial activity against methicillin-resistant Staphylococcus epidermidis MRL 19010 in presence of 50 mg/L calcium by microdilution method; type: functional; outline: as §1
[12] = system: Enterococcus faecalis; test: Antibacterial activity against vancomycin-resistant Enterococcus faecalis MRL 17001 in presence of 50 mg/L calcium by microdilution method; type: functional; outline: as §1
[13] = system: Bacillus subtilis; test: Antibacterial activity against Bacillus subtilis MRL 18734 in presence of 50 mg/L calcium by microdilution method; type: functional
Outline: (§3)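 CLSI broth microdilution. Compounds dissolved in cation-adjusted Mueller-Hinton broth (CAMHB), or in a small amount of DMSO followed by broth. Overnight cultures suspended in saline to 0.5 McFarland, diluted 1:100 in CAMHB and added to wells of diluted compound. Drug-free wells subcultured quantitatively to give actual colony counts. Calcium tested at 50 mg/L, alongside the standard 25 mg/L.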

[14] = system: Bacillus cereus; test: Antibacterial activity against Bacillus cereus MRL 18731 in presence of 50 mg/L calcium by microdilution method; type: functional; outline: as §3
[15] = system: Staphylococcus aureus; test: microbe, parasite or virus in culture; settings: ATCC 33592
[16] = system: Staphylococcus aureus; test: microbe, parasite or virus in culture; settings: ATCC 29213

SMILES | MIC [1] [µg/mL] | MIC [2] [µg/mL] | MIC [3] [µg/mL] | MIC [4] [µg/mL] | MIC [5] [µg/mL] | MIC [6] [µg/mL] | MIC [7] [µg/mL] | MIC [8] [µg/mL] | MIC [9] [µg/mL] | MIC [10] [µg/mL] | MIC [11] [µg/mL] | MIC [12] [µg/mL] | MIC [13] [µg/mL] | MIC [14] [µg/mL] | MIC [15] [µg/mL] | MIC [16] [µg/mL]
CC(C)C[C@@H]1NC(=O)[C@H](CCCN)NC(=O)[C@H](C(C)C)NC(=O)[C@H](Cc2ccc(O)cc2)NC(=O)[C@H](CCCCN)NC(=O)[C@H](CC(N)=O)NC(=O)[C@@H](CCCCN)NC(=O)[C@H](Cc2c(F)c(F)c(F)c(F)c2F)NC(=O)[C@@H]2CCCN2C(=O)[C@@H](Cc2ccccc2)NC1=O | 8 | 8 | 16 | 32 | 4 | 4 | 2 | 4 | – | – | – | – | – | – | – | –
CC(C)C[C@@H]1NC(=O)[C@H](CCCN)NC(=O)[C@H](C(C)C)NC(=O)[C@H](Cc2ccc(O)cc2)NC(=O)[C@H](CCCCN)NC(=O)[C@H](CC(N)=O)NC(=O)[C@@H](Cc2ccccc2)NC(=O)[C@H](Cc2c(F)c(F)c(F)c(F)c2F)NC(=O)[C@@H]2CCCN2C(=O)[C@@H](Cc2ccccc2)NC1=O | 8 | 16 | 4 | > 256 | 4 | 4 | 8 | 8 | – | – | – | – | – | – | – | –
CC(C)C[C@@H]1NC(=O)[C@H](CCCN)NC(=O)[C@H](C(C)C)NC(=O)[C@H](Cc2c(F)c(F)c(F)c(F)c2F)NC(=O)[C@H](CCC(N)=O)NC(=O)[C@H](CC(N)=O)NC(=O)[C@@H](Cc2ccccc2)NC(=O)[C@H](Cc2c(F)c(F)c(F)c(F)c2F)NC(=O)[C@@H]2CCCN2C(=O)[C@@H](Cc2ccccc2)NC1=O | > 256 | > 256 | 32 | > 256 | 256 | 32 | 128 | 256 | – | – | – | – | – | – | – | –
CC(C)C[C@@H]1NC(=O)[C@H](CCCN)NC(=O)[C@H](C(C)C)NC(=O)[C@H](Cc2ccc(O)cc2)NC(=O)[C@H](CCC(N)=O)NC(=O)[C@H](CC(N)=O)NC(=O)[C@@H](CCCCN)NC(=O)[C@H](Cc2ccccc2)NC(=O)[C@@H]2CCCN2C(=O)[C@@H](Cc2ccccc2)NC1=O | 64 | 32 | 64 | 128 | 32 | 32 | 16 | 64 | – | – | – | – | – | – | – | –
CC(C)C[C@@H]1NC(=O)[C@H](CCCN)NC(=O)[C@H](C(C)C)NC(=O)[C@H](Cc2ccc(O)cc2)NC(=O)[C@H](CCCCN)NC(=O)[C@H](CC(N)=O)NC(=O)[C@@H](CCCCN)NC(=O)[C@H](Cc2ccccc2)NC(=O)[C@@H]2CCCN2C(=O)[C@@H](Cc2ccccc2)NC1=O | 16 | 16 | 32 | 32 | 4 | 8 | 2 | 16 | – | – | – | – | – | – | – | –
CC(C)C[C@@H]1NC(=O)[C@H](CCCN)NC(=O)[C@H](C(C)C)NC(=O)[C@H](Cc2c(F)c(F)c(F)c(F)c2F)NC(=O)[C@H](CCC(N)=O)NC(=O)[C@H](CC(N)=O)NC(=O)[C@@H](Cc2ccccc2)NC(=O)[C@H](Cc2ccccc2)NC(=O)[C@@H]2CCCN2C(=O)[C@@H](Cc2ccccc2)NC1=O | 16 | 16 | 2 | > 256 | 2 | 2 | 8 | 8 | – | – | – | – | – | – | – | –
CC(C)C[C@@H]1NC(=O)[C@H](CCCN)NC(=O)[C@H](C(C)C)NC(=O)[C@H](Cc2ccc(O)cc2)NC(=O)[C@H](CCCCN)NC(=O)[C@H](CC(N)=O)NC(=O)[C@@H](Cc2ccccc2)NC(=O)[C@H](Cc2ccccc2)NC(=O)[C@@H]2CCCN2C(=O)[C@@H](Cc2ccccc2)NC1=O (cyclo(F[dF]NKYV[Orn]L[dF]P)) | 4 | 4 | 2 | 128 | 2 | 2 | 2 | 2 | – | – | – | – | – | – | – | –
CC(C)C[C@@H]1NC(=O)[C@H](CCCN)NC(=O)[C@H](C(C)C)NC(=O)[C@H](Cc2ccc(O)cc2)NC(=O)[C@H](CCC(N)=O)NC(=O)[C@H](CC(N)=O)NC(=O)[C@@H](Cc2ccccc2)NC(=O)[C@H](Cc2ccccc2)NC(=O)[C@@H]2CCCN2C(=O)[C@@H](Cc2ccccc2)NC1=O [TYROCIDINE A] (cyclo(F[dF]NQYV[Orn]L[dF]P)) | 32 | 32 | 16 | > 128 | 16 | 16 | 16 | 16 | – | – | – | – | – | – | – | –
CC(C)C[C@@H]1NC(=O)[C@H](CCCN)NC(=O)[C@H](C(C)C)NC(=O)[C@H](Cc2ccc(O)cc2)NC(=O)[C@H](CCC(N)=O)NC(=O)[C@H](CC(N)=O)NC(=O)[C@@H](Cc2ccccc2)NC(=O)[C@H](Cc2c(F)c(F)c(F)c(F)c2F)NC(=O)[C@@H]2CCCN2C(=O)[C@@H](Cc2ccccc2)NC1=O | 16 | 8 | 4 | > 256 | 8 | 8 | 4 | 4 | – | – | – | – | – | – | – | –
CCCCCCCCCC(=O)N[C@@H](Cc1c[nH]c2ccccc12)C(=O)N[C@H](CC(N)=O)C(=O)N[C@@H](CC(=O)O)C(=O)N[C@@H]1C(=O)NCC(=O)N[C@@H](CCCN)C(=O)N[C@@H](CC(=O)O)C(=O)N[C@H](C)C(=O)N[C@@H](CC(=O)O)C(=O)NCC(=O)N[C@H](CO)C(=O)N[C@@H]([C@H](C)CC(=O)O)C(=O)N[C@@H](CC(=O)c2ccccc2N)C(=O)O[C@@H]1C | 1 | 1 | 1 | > 128 | 1 | 2 | 1 | 0.5 | 1 | > 128 | 0.5 | 1 | 0.25 | 0.25 | 0.25 (≈ 0.154 µM) | 0.25 (≈ 0.154 µM)
